ABCG2 inh – ABCG2 efflux pump inhibitors, primary screen, multiplex with ABCB1, IgMXP3 cells, flow cytometry; inhibition, % at 6.6 µM; JC-1 efflux; hit rate 0.1% among 190,000; AID 1325, 2008;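 active means inhibition above 80%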;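 further: 0% = DMSO and 100% = nicardipine control wells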
Target sequence (Q9UNQ0 whole entry, looked up): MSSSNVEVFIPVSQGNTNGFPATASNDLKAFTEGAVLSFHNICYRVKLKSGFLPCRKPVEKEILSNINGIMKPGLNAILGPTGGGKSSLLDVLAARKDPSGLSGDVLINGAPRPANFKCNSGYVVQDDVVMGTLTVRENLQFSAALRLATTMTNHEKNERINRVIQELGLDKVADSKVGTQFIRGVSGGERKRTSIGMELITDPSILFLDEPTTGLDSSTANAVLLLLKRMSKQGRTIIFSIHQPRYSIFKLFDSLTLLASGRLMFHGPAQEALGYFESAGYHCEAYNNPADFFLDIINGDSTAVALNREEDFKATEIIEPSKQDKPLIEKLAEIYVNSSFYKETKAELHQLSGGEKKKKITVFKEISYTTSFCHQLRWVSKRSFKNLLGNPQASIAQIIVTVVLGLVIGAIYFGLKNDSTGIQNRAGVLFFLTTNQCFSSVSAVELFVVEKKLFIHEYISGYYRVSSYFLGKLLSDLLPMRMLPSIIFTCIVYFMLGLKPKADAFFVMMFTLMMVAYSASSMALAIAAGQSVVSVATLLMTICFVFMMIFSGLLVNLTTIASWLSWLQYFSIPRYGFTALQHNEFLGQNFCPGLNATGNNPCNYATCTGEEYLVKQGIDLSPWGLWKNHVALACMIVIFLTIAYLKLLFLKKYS
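Times: 10 min at 25 °C | Test system: Two drug-resistant human cell lines, ABCG2 and ABCB1 | Quantity: 3 million cells/mL final, two lines in 1:1 ratio | Signal: Flow cytometry, 530 nm JC-1 signal | Dosing: Compound at 6.6 µM | Controls: Nicardipine and DMSO wells | Reagent: JC-1 as fluorescent efflux pump substrate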
MEKK2 WT-MEK5 – modulators of MEK5 binding to wildtype MEKK2, primary screen, biochemical, multiplex bead flow cytometry, Alexa488-MEK5; Mitogen-activated protein kinase kinase kinase 2 (Homo sapiens), Q9Y2U5; hit rate 1.1% among 290,000; Alexa488-MEK5 binding to MEKK2 WT; actives lie on both sides; binding response (% of control), % at 10 µM; in the data active means binding response below about 67% or above about 130%
ABCB1 inh – ABCB1 efflux pump inhibitors, primary screen, cell-based, multiplex, flow cytometry, ABCG2 counter-screen. ATP-dependent translocase ABCB1 (Homo sapiens), P08183. CCRF-Adr cells, JC-1 efflux. inhibition, % at 6.6 µM. hit rate 0.067% among 190,000. AID 1326, 2008; in the data active means inhibition above about 40%;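 further: 0% = vehicle and 100% = reference inhibitor; higher value means more JC-1 retained so stronger ABCB1 efflux block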
MEKK2 mut-MEK5 – MEK5 binding signal on mutant MEKK2 PB1, primary screen, biochemical, multiplex bead flow cytometry, Alexa488-MEK5 | AID 1530, 2009 | Alexa488-MEK5 binding to MEKK2 mutant | percent response, % at 10 µM | hit rate 0.35% among 290,000; in the data active means percent response above about 24%, passing the limit was not always enough
MEKK3 PB1 HTS – modulators of MEKK3-MEK5 PB1 binding, primary screen, biochemical, wildtype MEKK3, multiplex bead flow cytometry, Alexa488-MEK5; Mitogen-activated protein kinase kinase kinase 3 (Homo sapiens), Q99759; binding response (% of control), % at 10 µM; bead-based flow cytometry, Alexa488-MEK5 binding to MEKK3; actives lie on both sides; 0 = blocked by unlabeled MEK5, 100 = vehicle; hit rate 1.4% among 290,000; AID 1529, 2009;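 active means binding response more than 3 SD above or below the average of its plate-row segment, actives on both sides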;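 further: Alexa488 bead fluorescence after subtracting the streptavidin-only scavenger bead signal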
WT yeast gro inh – growth inhibition of WT strain, primary screen, mitochondrial fusion inhibitor project, WT and mutant strains, chemical genetic; hit rate 2.1% among 190,000; inhibition, % at 10 µM; mitochondrial fusion phenotypic screen; in the data active means inhibition above about 58%; tested in S. cerevisiae
An asterisk follows results filed as active; x = no result shown; [ ] = remark or other dose. Sampled rows, rich in hits. Any-hit rate of the full collection: about 3.5%.

SMILES	ABCG2 inh	MEKK2 WT-MEK5	ABCB1 inh	MEKK2 mut-MEK5	MEKK3 PB1 HTS	WT yeast gro inh
O=C(Nc1nc(-c2ccccc2)c(-c2ccccc2)o1)c1ccc(F)cc1	-0.2	98.0	-0.3	-5.0	97.0	16.6
Cc1cc(N/N=C/c2ccccc2O)nc(-c2ccccc2O)n1	1.3	121.0	0.0	1.0	93.0	68.6*
CC(=O)c1ccc(OCC(=O)Nc2ccc3nc(C)sc3c2)cc1	0.3	97.0	-0.1	-5.0	101.0	-9.8
OCCC1CN(Cc2cn[nH]c2C2CCCCC2)CCN1C1CCCCC1 (configuration not stated)	0.2	104.0	-0.1	3.0	102.0	15.1
CCOC(=O)N1CCN(C(=O)CN(C)S(=O)(=O)c2ccc3c(c2)C(C)(C)C(=O)N3C)CC1	7.2	x	1.1	x	x	67.6*
COc1cccc(C(=O)N2CCCC(Nc3ccc(C)c(C)c3)C2)c1 (configuration not stated)	x	104.0	x	7.0	102.0	x
CC1=C(C(=O)OCc2ccccc2)C(/C=C/c2ccccc2)NC(=S)N1 (configuration not stated)	7.3	103.0	0.9	13.0	103.0	68.8*
COc1ccc(-n2c(SCC(=O)O)nc3sc4c(c3c2=O)CCCC4)cc1	x	102.0	x	4.0	104.0	x
Cc1ccc(-n2c(Cc3cccn3C)nnc2SCC(=O)NCc2ccc3c(c2)OCO3)cc1	1.8	106.0	0.3	5.0	108.0	6.6
CCN(CC)S(=O)(=O)c1ccc(/C=C/C(=O)OCC(=O)N(C(C)C)C(C)C)cc1	2.8	100.0	1.4	-1.0	101.0	-3.3
CC(=O)Nc1ccc(C(=O)OCc2ccc(Br)cc2)cc1	8.6	103.0	0.5	2.0	103.0	69.3*
COc1ccc(C)cc1NC(=O)NNC(=O)C(C)Oc1ccc(F)cc1Cl (configuration not stated)	x	113.0	x	11.0	107.0	x
CCCCN1C(=O)/C(=C/C=C2\SCCN2C)SC1=S	7.8	92.0	1.9	-8.0	96.0	36.8
CCn1c(SCC(=O)OC)nc2sc3c(c2c1=O)CCC3	7.2	101.0	-0.8	2.0	98.0	11.2
CC(/C=C1\SC(=S)N(NC(=O)c2cccc(O)c2)C1=O)=C\c1ccccc1	-12.6	97.0	-6.0	-1.0	94.0	85.6*
COc1cc(C(=O)NCC2(c3ccccc3)CCCC2)cc(OC)c1OC	x	106.0	x	4.0	105.0	x
O=C(Cc1coc2ccc3ccccc3c12)NCc1ccccc1	0.3	91.0	0.0	0.0	93.0	29.7
CC(=O)c1sc(N/N=C\c2ccc(Br)cc2)nc1C	-4.6	108.0	-0.8	0.0	106.0	59.5*
Cc1ccc2c(c1)c1c3n2CCN(CC(N)=O)C3CCC1 (configuration not stated)	x	105.0	x	0.0	100.0	x
Brc1ccc(CSc2nnc(Cc3c[nH]c4ccccc34)o2)cc1	-0.6	x	-0.3	x	x	68.3*
CC(=O)Nc1ccc(NC(=O)CCNS(=O)(=O)c2cccc3nsnc23)cc1	1.1	113.0	-0.1	3.0	127.0	-7.4
Cc1cc2cc(CNC(=S)NCc3ccccc3)ccc2n1C	-2.0	98.0	-0.9	-9.0	97.0	24.5
O=S(=O)(c1ccc(N2CCOCC2)cc1)N1CCOCC1	-0.1	107.0	0.0	5.0	104.0	13.0
CCOc1ccc(OCc2ccc(C(=O)N3CCCC3)o2)cc1	6.9	102.0	41.4*	5.0	104.0	-1.6
O=C(N/N=C/c1cccc(F)c1)NC1CCCCC1	4.1	116.0	0.5	16.0	102.0	4.9
SMILES	ABCG2 inh	MEKK2 WT-MEK5	ABCB1 inh	MEKK2 mut-MEK5	MEKK3 PB1 HTS	WT yeast gro inh
Cc1cc(-c2sccc2C)nc(-n2cccc2)n1	6.7	100.0	0.8	-7.0	98.0	67.7*
Cc1ncc([N+](=O)[O-])n1CC(=O)Nc1cc(Cl)ccc1Cl	x	103.0	x	4.0	103.0	x
CN(C)C(=S)Nc1nc2ccccc2s1	-11.4	100.0	-2.4	0.0	101.0	73.8*
COc1ccc(NC(=O)COc2ccc(/C=C/c3cc[n+](C)cc3)cc2OC)cc1	x	103.0	x	-1.0	98.0	x
Cn1ccc(C(=O)OCC(=O)Nc2cccc3ccccc23)n1	17.3	87.0	0.0	-8.0	102.0	-14.9
CSc1ccccc1C(=O)Nc1ccccc1C(=O)NC(C)C	11.8	102.0	0.4	1.0	104.0	4.2
CO/N=C(\c1nonc1N)N1CCN(c2ccc(Cl)cc2[N+](=O)[O-])CC1	2.0	x	0.3	x	x	75.2*
CCCc1cc(=O)oc2cc(C)cc(OCC(=O)Nc3ccc(CN4CCOCC4)cc3)c12	x	110.0	x	2.0	103.0	x
Cc1cc(C(=O)Nn2c(C3CCCCC3)nc3ccccc3c2=O)ccc1[N+](=O)[O-]	2.2	86.0	0.9	-3.0	86.0	73.8*
COc1cc(Cl)c(C)cc1NC(=O)COC(=O)c1cnc(C)cn1	2.9	102.0	0.4	1.0	101.0	6.1
COC(=O)c1ccc(NC(=O)Nc2ccc(F)c(Cl)c2)cc1	-9.0	105.0	-8.1	8.0	101.0	61.5*
COc1ccc(Cn2cccc(NC(=O)Nc3cccc(OC)c3)c2=O)cc1	x	92.0	x	-7.0	91.0	x
O=S(=O)(c1ccccc1)c1cnc(-c2ccccc2)nc1N1CCCCC1	2.3	105.0	0.6	1.0	105.0	58.4*
Cc1cccc(N2CCN(S(=O)(=O)c3ccc(-c4ccc(=O)[nH]n4)o3)CC2)c1C	x	96.0	x	5.0	97.0	x
C=CCn1c(SCC(N)=O)nc(C)cc1=O	0.6	99.0	0.2	22.0	101.0	60.9*
CCCS(=O)(=O)c1c(S(=O)(=O)CCC)c2cc(CC)ccn2c1C(=O)OC	0.7	98.0	0.3	-2.0	104.0	70.3*
COC(=O)c1[nH]c2cccc(Cl)c2c1NC(=O)CN(C)C1CCCCC1	2.2	106.0	0.7	3.0	101.0	61.2*
CCN(CC)S(=O)(=O)c1cccc(C(=O)Nc2sc3c(c2C(N)=O)CCCC3)c1	-1.1	103.0	-0.4	3.0	109.0	72.5*
C/C(=N\NC(=S)NCc1ccccc1)c1cccc(Br)c1	13.9	98.0	0.0	-4.0	101.0	69.6*
